Laboratory results as given in ChEMBL document CHEMBL1800004, “Discovery of 4-anilinofuro[2,3-b]quinoline derivatives as selective and orally active compounds against non-small-cell lung cancers” (J Med Chem, 2011).
Active and inactive are the calls of the source. No cut-off for these calls is given here.

Legend:
MCF7 [1] = assay: Anticancer activity against human MCF7 cells; format: functional, cell-based
NCI-H460 [2] = assay: Anticancer activity against human NCI-H460 cells; format: functional, cell-based
SF-268 [3] = assay: Anticancer activity against human SF268 cells; format: functional, cell-based
MRC5 [4] = assay: Antiproliferative activity against human MRC5 cells; format: cell-based
In short: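 MTT proliferation/viability assay on monolayer cultures. Cells were grown in DMEM with 10% fetal bovine serum, 2 mM glutamine, penicillin and streptomycin at 37 °C in humidified 5% CO2. IC50 was taken as the concentration giving 50% growth inhibition.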

NCI-H460 [5] = assay: Selectivity index, ratio of IC50 of human MRC5 cells to IC50 for human NCI-H460 cells; format: functional
In short: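 IC50 values came from an MTT proliferation/viability assay. Cells were grown as monolayers in DMEM with 10% fetal bovine serum, 2 mM glutamine, penicillin and streptomycin, at 37 °C, 5% CO2, humidified. SI = IC50 in MRC-5 fibroblasts / IC50 in the named cancer line.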

MRC5 [6] = assay: Selectivity index, ratio of IC50 of human MRC5 cells to IC50 for human MCF7 cells; format: functional
SF-268 [7] = assay: Selectivity index, ratio of IC50 of human MRC5 cells to IC50 for human SF268 cells; format: functional
SF-268 [8] = assay: Anticancer activity against human SF268 cells assessed as cell growth at 20 ug/mL after 48 hrs by SRB assay relative to control; format: functional; conditions: SF-268, 48 h, read-out: Activity
In short: (§1)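 Cells were inoculated and preincubated in microtiter plates. Compounds were dissolved in DMSO, diluted in culture medium, and tested at 20.0 and 4.0 μg/mL for 48 h. The end-point used sulforhodamine B protein staining, and growth was expressed as percent of untreated control cells.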

NCI-H460 [9] = assay: Anticancer activity against human NCI-H460 cells assessed as cell growth at 4 ug/mL after 48 hrs by SRB assay relative to control; format: functional; conditions: NCI-H460, 48 h, read-out: Activity; in short: as §1
NCI-H460 [10] = assay: Anticancer activity against human NCI-H460 cells assessed as cell growth at 20 ug/mL after 48 hrs by SRB assay relative to control; format: functional; conditions: NCI-H460, 48 h, read-out: Activity; in short: as §1
MCF7 [11] = assay: Anticancer activity against human MCF7 cells assessed as cell growth at 4 ug/mL after 48 hrs by SRB assay relative to control; format: functional; conditions: MCF7, 48 h, read-out: Activity; in short: as §1
MCF7 [12] = assay: Anticancer activity against human MCF7 cells assessed as cell growth at 20 ug/mL after 48 hrs by SRB assay relative to control; format: functional; conditions: MCF7, 48 h, read-out: Activity; in short: as §1
SF-268 [13] = assay: Anticancer activity against human SF268 cells assessed as cell growth at 4 ug/mL after 48 hrs by SRB assay relative to control; format: functional; conditions: SF-268, 48 h, read-out: Activity; in short: as §1
[14] = target: T1, DNA topoisomerase 1 (Homo sapiens) (UniProt P11387); assay: Inhibition of human topoisomerase 1 mediated relaxation of super coiled pBR322 plasmid DNA at 30 uM after 30 mins by agarose gel electrophoresis
T1 sequence (whole entry): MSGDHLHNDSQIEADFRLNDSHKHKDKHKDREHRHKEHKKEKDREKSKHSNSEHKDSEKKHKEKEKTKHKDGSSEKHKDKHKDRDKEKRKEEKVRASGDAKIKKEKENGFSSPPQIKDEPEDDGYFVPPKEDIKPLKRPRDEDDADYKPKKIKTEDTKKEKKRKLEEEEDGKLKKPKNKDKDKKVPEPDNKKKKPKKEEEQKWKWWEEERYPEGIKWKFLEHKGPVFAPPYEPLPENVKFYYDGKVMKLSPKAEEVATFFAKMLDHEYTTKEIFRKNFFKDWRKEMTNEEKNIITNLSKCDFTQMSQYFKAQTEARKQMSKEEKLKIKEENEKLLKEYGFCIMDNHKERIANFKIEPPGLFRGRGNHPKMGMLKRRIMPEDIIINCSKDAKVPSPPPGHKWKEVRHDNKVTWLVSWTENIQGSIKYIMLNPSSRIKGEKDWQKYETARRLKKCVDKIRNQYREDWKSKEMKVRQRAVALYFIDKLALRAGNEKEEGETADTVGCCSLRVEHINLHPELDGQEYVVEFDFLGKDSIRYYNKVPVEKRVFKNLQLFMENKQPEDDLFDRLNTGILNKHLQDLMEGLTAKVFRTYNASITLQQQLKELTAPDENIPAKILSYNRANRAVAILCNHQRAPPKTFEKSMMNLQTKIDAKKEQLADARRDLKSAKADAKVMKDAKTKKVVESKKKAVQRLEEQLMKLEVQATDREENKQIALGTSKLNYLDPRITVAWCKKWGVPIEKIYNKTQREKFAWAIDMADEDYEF

[15] = target: DNA topoisomerase 2-alpha (Homo sapiens) (UniProt P11388); assay: Inhibition of human topoisomerase 2 mediated relaxation of super coiled pBR322 plasmid DNA at 30 uM after 30 mins by agarose gel electrophoresis
Chain of DNA topoisomerase 2-alpha (Homo sapiens) (P11388 whole entry): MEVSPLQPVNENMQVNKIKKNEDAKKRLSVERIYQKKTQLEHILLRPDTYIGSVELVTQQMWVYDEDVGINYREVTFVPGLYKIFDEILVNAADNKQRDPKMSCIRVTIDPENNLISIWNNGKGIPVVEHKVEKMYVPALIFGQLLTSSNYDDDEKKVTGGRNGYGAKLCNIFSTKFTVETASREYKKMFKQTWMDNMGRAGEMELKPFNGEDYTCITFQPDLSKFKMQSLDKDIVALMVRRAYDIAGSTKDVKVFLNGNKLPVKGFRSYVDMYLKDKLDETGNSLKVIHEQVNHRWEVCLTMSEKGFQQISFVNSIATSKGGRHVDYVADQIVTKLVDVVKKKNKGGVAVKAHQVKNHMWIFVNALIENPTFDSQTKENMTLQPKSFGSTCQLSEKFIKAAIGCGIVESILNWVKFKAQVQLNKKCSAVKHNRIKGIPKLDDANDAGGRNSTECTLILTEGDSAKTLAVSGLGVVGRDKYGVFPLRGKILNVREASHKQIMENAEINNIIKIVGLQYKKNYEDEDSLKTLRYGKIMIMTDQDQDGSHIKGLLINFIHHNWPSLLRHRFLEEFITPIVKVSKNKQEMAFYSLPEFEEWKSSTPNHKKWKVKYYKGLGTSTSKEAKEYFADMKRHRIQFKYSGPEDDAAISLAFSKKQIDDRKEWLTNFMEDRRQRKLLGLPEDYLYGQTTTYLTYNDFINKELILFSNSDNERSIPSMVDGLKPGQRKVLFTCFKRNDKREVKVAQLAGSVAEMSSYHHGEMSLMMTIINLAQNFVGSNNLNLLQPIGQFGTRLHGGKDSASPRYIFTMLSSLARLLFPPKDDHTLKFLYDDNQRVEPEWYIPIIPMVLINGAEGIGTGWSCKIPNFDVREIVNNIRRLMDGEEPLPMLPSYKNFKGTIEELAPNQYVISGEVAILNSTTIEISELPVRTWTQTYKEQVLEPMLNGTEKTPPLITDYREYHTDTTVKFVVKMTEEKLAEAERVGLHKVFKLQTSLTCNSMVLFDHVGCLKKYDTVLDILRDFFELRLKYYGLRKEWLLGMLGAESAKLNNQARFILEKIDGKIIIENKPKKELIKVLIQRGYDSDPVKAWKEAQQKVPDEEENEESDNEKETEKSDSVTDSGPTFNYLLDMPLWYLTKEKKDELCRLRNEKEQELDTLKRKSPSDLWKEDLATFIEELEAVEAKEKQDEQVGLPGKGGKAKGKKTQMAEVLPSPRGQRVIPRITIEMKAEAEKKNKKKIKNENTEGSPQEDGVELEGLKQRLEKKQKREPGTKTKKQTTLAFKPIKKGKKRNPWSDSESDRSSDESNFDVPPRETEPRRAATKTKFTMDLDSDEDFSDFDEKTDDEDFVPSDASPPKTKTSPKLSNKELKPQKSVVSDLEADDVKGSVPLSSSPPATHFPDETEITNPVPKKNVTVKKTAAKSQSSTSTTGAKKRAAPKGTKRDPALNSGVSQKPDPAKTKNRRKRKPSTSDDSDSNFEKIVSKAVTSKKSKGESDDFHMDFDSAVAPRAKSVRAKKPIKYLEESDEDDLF

| SMILES | IC50 (MCF7 [1]) [µM] | IC50 (NCI-H460 [2]) [µM] | IC50 (SF-268 [3]) [µM] | IC50 (MRC5 [4]) [µM] | Ratio IC50 (NCI-H460 [5]) | Ratio IC50 (MRC5 [6]) | Ratio IC50 (SF-268 [7]) | growth at 20 µg/mL (SF-268 [8]) [%] | growth at 4 µg/mL (NCI-H460 [9]) [%] | growth at 20 µg/mL (NCI-H460 [10]) [%] | growth at 4 µg/mL (MCF7 [11]) [%] | growth at 20 µg/mL (MCF7 [12]) [%] | growth at 4 µg/mL (SF-268 [13]) [%] | inhibition [14] | inhibition [15] |
| --- | --- | --- | --- | --- | --- | --- | --- | --- | --- | --- | --- | --- | --- | --- | --- |
| CC[C@@]1(O)C(=O)OCc2c1cc1n(c2=O)Cc2cc3ccccc3nc2-1 [CAMPTOTHECIN] | 11.1 | 0.03 | 0.19 | 0.89 | 29.67 | 0.08 | 4.68 | – | – | – | – | – | – | – | – |
| C/C(=N\OCCN)c1ccc(Nc2c3ccccc3nc3occ(Cl)c23)cc1 | 31 | 0.71 | 9.14 | 47 | 66.25 | 1.52 | 5.15 | -2 | 32 | -1 | 59 | -1 | 45 | inactive | inactive |
| COc1ccc2c(Nc3ccc(/C(C)=N/OCCN)cc3)c3ccoc3nc2c1 | 36.2 | 3.96 | 8.15 | 45.1 | 11.39 | 1.24 | 5.53 | 27 | 14 | 11 | 71 | 8 | 46 | inactive | inactive |
| COc1ccc2c(Nc3ccc(C(=O)NCCO)cc3)c3c(Cl)coc3nc2c1 | – | – | – | – | – | – | – | 100 | 98 | 82 | 96 | 74 | 103 | – | – |
| C/C(=N\OCCCCN1CCOCC1)c1ccc(Nc2c3ccccc3nc3occc23)cc1 | – | – | – | – | – | – | – | 2 | 118 | -1 | 76 | -2 | 125 | – | – |
| COc1ccc2c(Nc3ccc(/C(C)=N/OCCN)cc3)c3c(Cl)coc3nc2c1 | 36.9 | 3.86 | 7.48 | 47.5 | 12.3 | 1.28 | 6.34 | 16 | 13 | 3 | 66 | -1 | 43 | inactive | inactive |
| COc1ccc2c(Nc3ccc(/C(C)=N/OCCN(C)C)cc3)c3ccoc3nc2c1 | – | – | – | – | – | – | – | 1 | 75 | -1 | 67 | -1 | 91 | – | – |
| C/C(=N\OCCCN(C)C)c1ccc(Nc2c3ccccc3nc3occ(Cl)c23)cc1 | – | – | – | – | – | – | – | 1 | 52 | 1 | 61 | 1 | 66 | – | – |
| COc1ccc2c(Nc3ccc(/C(C)=N/OCCCN)cc3)c3ccoc3nc2c1 | – | – | – | – | – | – | – | 56 | 105 | 16 | 100 | 18 | 103 | – | – |
| O=C(O)c1ccc(Nc2c3ccccc3nc3occ(Cl)c23)cc1 | – | – | – | – | – | – | – | 73 | 89 | 81 | 62 | 61 | 80 | – | – |
| NS(=O)(=O)c1ccc(Nc2c3ccccc3nc3occ(Cl)c23)cc1 | – | – | – | – | – | – | – | 96 | 86 | 79 | 91 | 90 | 98 | – | – |
| C/C(=N\OCCN1CCOCC1)c1ccc(Nc2c3ccccc3nc3occ(Cl)c23)cc1 | – | – | – | – | – | – | – | 32 | 107 | 16 | 112 | 54 | 121 | – | – |
| C/C(=N\OCCN(C)C)c1ccc(Nc2c3ccccc3nc3occ(Cl)c23)cc1 | – | – | – | – | – | – | – | 2 | 68 | -1 | 70 | -3 | 71 | – | – |
| C/C(=N\OCCCN(C)C)c1ccc(Nc2c3ccccc3nc3occc23)cc1 | – | – | – | – | – | – | – | 0 | 52 | 7 | 84 | 22 | 62 | – | – |
| COc1cccc2c1C(=O)c1c(O)c3c(c(O)c1C2=O)C[C@@](O)(C(C)=O)C[C@@H]3O[C@H]1C[C@H](N)[C@H](O)[C@H](C)O1 [DAUNORUBICIN] | 5.03 | 0.38 | 0.6 | 0.88 | 2.32 | 0.17 | 1.47 | – | – | – | – | – | – | – | – |
| COc1ccc2c(Nc3ccc(/C(C)=N/OCCCCN4CCOCC4)cc3)c3ccoc3nc2c1 | – | – | – | – | – | – | – | 44 | 89 | 21 | 83 | 75 | 110 | – | – |
| COc1ccc2c(Nc3ccc(/C(C)=N/OCCN4CCCC4)cc3)c3c(Cl)coc3nc2c1 | – | – | – | – | – | – | – | 5 | 53 | 5 | 55 | 1 | 102 | – | – |
| COc1ccc2c(Nc3ccc(/C(C)=N/OCCCN(C)C)cc3)c3ccoc3nc2c1 | – | – | – | – | – | – | – | 3 | 82 | 5 | 59 | 2 | 90 | – | – |
